Test results from ChEMBL document CHEMBL1123351, “Synthesis and pharmacological evaluation of some 6-substituted 7-methyl-1,4-dioxa-7-azaspiro[4.5]decanes as potential dopamine agonists” (1986).

How the values were obtained:
Format in all cases: functional
Felis catus = assay: Compound was tested in vivo for dopamine agonist activity in the cat cardioaccelerator nerve assay; settings: read-out: ID50 (the source's name)
Method in brief: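 Cats anesthetized with pentobarbital sodium 30 mg/kg injected into the thoracic cavity. Compounds given intravenously at doses spaced 0.33 log intervals apart, with N = 3 per dose. Inhibition of cardioaccelerator nerve response measured.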

Rattus norvegicus [1] = assay: Compound was tested in vivo for dopamine agonist activity in the rat rotation assay after intravenous administration at dose 0.46 (umol/kg)
Rattus norvegicus [2] = assay: Compound was tested in vivo for dopamine agonist activity in the rat rotation assay after intravenous administration at the 4.60 (umol/kg) dose
Rattus norvegicus [3] = assay: Compound was tested in vivo for dopamine agonist activity in the rat rotation assay after intravenous administration at the dose 1.38 (umol/kg)
Rattus norvegicus [4] = assay: Compound was tested in vivo for dopamine agonist activity in the rat rotation assay after intravenous administration at dose 3.5 (umol/kg)

| Structure (SMILES) | ED50 (Felis catus) [µmol/kg] | Inhibition (Rattus norvegicus [1]) [%] | Inhibition (Rattus norvegicus [2]) [%] | Inhibition (Rattus norvegicus [3]) [%] | Inhibition (Rattus norvegicus [4]) [%] |
| --- | --- | --- | --- | --- | --- |
| CN1CCCC2(OCCO2)C1Cc1ccccc1 (stereo not drawn) | > 4 | 22 | 36 | 18 |  |
| CN1CCCC2(OCCO2)C1Cc1cccc2[nH]ccc12 (stereo not drawn) | 0.095 |  |  |  |  |
| CN1CCCC2(OCCO2)C1Cc1c[nH]c2ccccc12 (stereo not drawn) | > 4 |  |  |  | 32 |
| CN1CCc2cccc3c2[C@H]1Cc1ccc(O)c(O)c1-3 [APOMORPHINE] | 0.0348 |  |  |  |  |
